Experimental data published in ChEMBL document CHEMBL1152183, “Structure-activity relationships of 3-substituted N-benzhydryl-nortropane analogs as nociceptin receptor ligands for the treatment of cough” (Bioorg Med Chem Lett, 2008).

How the values were obtained:
[1] = molecular target: T1, Nociceptin receptor (Homo sapiens, UniProt P41146); test: Displacement of [125I][Tyr14]nociceptin FQ from human cloned nociceptin receptor expressed in CHO cells; format: cell-based
Method in brief: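 Competition binding on CHO cell membranes expressing cloned human nociceptin receptor, radioligand [125I][Tyr14]nociceptin FQ; Ki determined from dose–response curves.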

[2] = molecular target: Mu-type opioid receptor (Homo sapiens, UniProt P35372); test: Displacement of [3H]diprenorphine from human mu opioid receptor expressed in CHO cells; format: cell-based
Mu-type opioid receptor, sequence (P35372 whole entry): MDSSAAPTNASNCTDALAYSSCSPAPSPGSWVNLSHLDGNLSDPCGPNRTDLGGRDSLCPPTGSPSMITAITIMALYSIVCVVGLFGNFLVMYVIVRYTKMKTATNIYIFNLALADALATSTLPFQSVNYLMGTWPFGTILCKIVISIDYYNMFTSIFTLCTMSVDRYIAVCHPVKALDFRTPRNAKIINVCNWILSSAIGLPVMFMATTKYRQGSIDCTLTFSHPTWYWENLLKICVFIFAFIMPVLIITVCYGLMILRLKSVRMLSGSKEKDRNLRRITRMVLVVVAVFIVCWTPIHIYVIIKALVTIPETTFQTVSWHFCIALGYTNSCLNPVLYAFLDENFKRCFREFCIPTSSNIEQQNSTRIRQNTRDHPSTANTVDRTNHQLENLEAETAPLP
Method in brief: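 CHO cell membranes expressing human opioid receptor; [3H]-diprenorphine as radioligand; Ki determined from dose–response curves.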

[3] = organism: Homo sapiens; test: Selectivity for human cloned nociceptin receptor over human mu opioid receptor
[4] = molecular target: T1, Nociceptin receptor; test: Agonist activity at human cloned nociceptin receptor expressed in CHO cells assessed as stimulation of [35S]GTPgammaS binding; format: functional, cell-based
Method in brief: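 Membranes from cells transfected with nociceptin receptor; agonism measured as enhancement of [35S]GTPγS binding in presence of GDP; EC50 derived.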

[5] = molecular target: T1, Nociceptin receptor; test: Agonist activity at human cloned nociceptin receptor expressed in CHO cells assessed as stimulation of [35S]GTPgammaS binding at 10 uM; format: functional, cell-based
[6] = tested on: Cavia porcellus; test: Antitussive activity in guinea pig assessed as suppression of capsaicin-induced cough at 0.3 mg/kg, po; format: functional
[7] = organism: Homo sapiens; test: Selectivity for human cloned nociceptin receptor over human delta opioid receptor
[8] = organism: Homo sapiens; test: Selectivity for human cloned nociceptin receptor over human kappa opioid receptor
[9] = molecular target: T1, Nociceptin receptor; test: Agonist activity at human cloned nociceptin receptor expressed in CHO cells assessed as stimulation of [35S]GTPgammaS binding at 5.5 uM; format: functional, cell-based
[10] = organism: Cavia porcellus; test: Antitussive activity in guinea pig assessed as suppression of capsaicin-induced cough after 2 hrs; format: functional
Method in brief: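 Guinea pig capsaicin-induced cough model; oral dosing; cough suppression read 2 h after dosing relative to placebo; ED50 derived.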

T1 sequence (P41146 whole entry): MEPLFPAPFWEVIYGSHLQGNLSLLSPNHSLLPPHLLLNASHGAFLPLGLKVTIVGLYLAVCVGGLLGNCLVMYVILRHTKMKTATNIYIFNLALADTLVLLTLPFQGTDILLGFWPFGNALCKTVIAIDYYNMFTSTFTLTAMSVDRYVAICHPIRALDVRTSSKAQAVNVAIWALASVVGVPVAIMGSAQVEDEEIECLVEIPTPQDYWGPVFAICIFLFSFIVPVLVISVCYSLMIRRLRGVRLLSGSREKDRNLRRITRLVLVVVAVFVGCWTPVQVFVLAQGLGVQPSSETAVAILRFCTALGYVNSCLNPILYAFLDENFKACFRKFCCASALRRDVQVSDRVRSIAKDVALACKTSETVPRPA

SMILES	Ki [1]	Ki [2]	also measured
CN(C)C[C@@]1(c2ccccn2)C[C@H]2CC[C@@H](C1)N2C(c1ccccc1Cl)c1ccccc1Cl	7 nM	785 nM	fold change (FC) [3]: 75; EC50 [4]: 156 nM
CC(=O)NC[C@@]1(Cc2ccc(F)cc2)C[C@H]2CC[C@@H](C1)N2C(c1ccccc1Cl)c1ccccc1Cl	15 nM	782 nM	EC50 [4]: 129 nM; Activity [5]: 124%; Activity [6]: 23%
CCNC[C@@]1(c2ccccn2)C[C@H]2CC[C@@H](C1)N2C(c1ccccc1Cl)c1ccccc1Cl	6 nM	743 nM	fold change (FC) [3]: 75
O=C1CCCN1C[C@@]1(c2ccccc2)C[C@H]2CC[C@@H](C1)N2C(c1ccccc1Cl)c1ccccc1Cl	68 nM		
NC[C@@]1(Cc2ccccc2)C[C@H]2CC[C@@H](C1)N2C(c1ccccc1Cl)c1ccccc1Cl	11 nM	1340 nM	fold change (FC) [3]: 121; fold change (FC) [7]: 300; fold change (FC) [8]: 33
CC(=O)NC[C@@]1(c2ccc(N3CCCCC3)cn2)C[C@H]2CC[C@@H](C1)N2C(c1ccccc1Cl)c1ccccc1Cl	99 nM		
CN(C)C[C@@]1(c2ccccc2)C[C@H]2CC[C@@H](C1)N2C(c1ccccc1Cl)c1ccccc1Cl	17 nM	1490 nM	fold change (FC) [7]: 300; fold change (FC) [8]: 31; EC50 [4]: 483 nM; Activity [9]: 104%; Activity [6]: 36%
CN(C)C[C@@]1(Cc2ccccc2)C[C@H]2CC[C@@H](C1)N2C(c1ccccc1Cl)c1ccccc1Cl	55 nM		
Clc1ccccc1C(c1ccccc1Cl)N1[C@@H]2CC[C@H]1C[C@@](Cc1ccccc1)(CN1CCCC1)C2	116 nM		
CC(=O)NC[C@@]1(c2ccccn2)C[C@H]2CC[C@@H](C1)N2C(c1ccccc1Cl)c1ccccc1Cl	5 nM	374 nM	fold change (FC) [3]: 75
COc1cccc([C@]2(CN)C[C@H]3CC[C@@H](C2)N3C(c2ccccc2Cl)c2ccccc2Cl)n1	11 nM	123 nM	fold change (FC) [7]: 300; fold change (FC) [8]: 36
O=C1CCCN1C[C@@]1(Cc2ccccc2)C[C@H]2CC[C@@H](C1)N2C(c1ccccc1Cl)c1ccccc1Cl	336 nM		
NC[C@@]1(c2cccc(F)n2)C[C@H]2CC[C@@H](C1)N2C(c1ccccc1Cl)c1ccccc1Cl	29 nM		
Fc1ccc(C[C@]2(CN3CCCC3)C[C@H]3CC[C@@H](C2)N3C(c2ccccc2Cl)c2ccccc2Cl)cc1	58 nM		
Clc1ccccc1C(c1ccccc1Cl)N1[C@@H]2CC[C@H]1C[C@](CN1CCCC1)(c1ccccc1)C2	70 nM	4170 nM	
CC(=O)N(C)C[C@@]1(c2ccccc2)C[C@H]2CC[C@@H](C1)N2C(c1ccccc1Cl)c1ccccc1Cl	210 nM	2620 nM	fold change (FC) [3]: 13
CC(=O)NC[C@@]1(c2ccc(Br)cn2)C[C@H]2CC[C@@H](C1)N2C(c1ccccc1Cl)c1ccccc1Cl	27 nM	752 nM	
CC(=O)NC[C@@]1(Cc2ccccc2)C[C@H]2CC[C@@H](C1)N2C(c1ccccc1Cl)c1ccccc1Cl	12 nM	458 nM	fold change (FC) [7]: 300; fold change (FC) [8]: 34
NC[C@@]1(c2ccccc2)C[C@H]2CC[C@@H](C1)N2C(c1ccccc1Cl)c1ccccc1Cl	6 nM	674 nM	fold change (FC) [3]: 112; fold change (FC) [7]: 300; fold change (FC) [8]: 30
COc1cccc([C@]2(CNC(C)=O)C[C@H]3CC[C@@H](C2)N3C(c2ccccc2Cl)c2ccccc2Cl)n1	4 nM	251 nM	
COc1ccc([C@]2(CNC(C)=O)C[C@H]3CC[C@@H](C2)N3C(c2ccccc2Cl)c2ccccc2Cl)nc1	62 nM	3450 nM	
CC(=O)NC[C@@]1(c2ncccc2C)C[C@H]2CC[C@@H](C1)N2C(c1ccccc1Cl)c1ccccc1Cl	173 nM		

SMILES	Ki [1]	Ki [2]	also measured
CC(=O)NC[C@@]1(c2cccc(F)n2)C[C@H]2CC[C@@H](C1)N2C(c1ccccc1Cl)c1ccccc1Cl	24 nM	1280 nM	
COC(=O)NC[C@@]1(c2ccccc2)C[C@H]2CC[C@@H](C1)N2C(c1ccccc1Cl)c1ccccc1Cl	20 nM	905 nM	
NC[C@@]1(c2cccnc2)C[C@H]2CC[C@@H](C1)N2C(c1ccccc1Cl)c1ccccc1Cl	82 nM		
NC[C@@]1(c2ccccn2)C[C@H]2CC[C@@H](C1)N2C(c1ccccc1Cl)c1ccccc1Cl	7 nM	617 nM	fold change (FC) [3]: 75; fold change (FC) [7]: 300; fold change (FC) [8]: 35
NC[C@@]1(Cc2ccc(F)cc2)C[C@H]2CC[C@@H](C1)N2C(c1ccccc1Cl)c1ccccc1Cl	34 nM	1410 nM	EC50 [4]: 124 nM; Activity [9]: 87%
Cc1ccc2c(c1)[C@]1(CN2)C[C@H]2CC[C@@H](C1)N2C(c1ccccc1Cl)c1ccccc1Cl	74 nM	998 nM	
CCNC[C@@]1(c2cccc(OC)n2)C[C@H]2CC[C@@H](C1)N2C(c1ccccc1Cl)c1ccccc1Cl	20 nM	442 nM	
Clc1ccccc1C(c1ccccc1Cl)N1[C@@H]2CC[C@H]1C[C@@]1(CNc3ccccc31)C2	50 nM	1200 nM	
CC(=O)NC[C@@]1(c2ccc(F)cc2)C[C@H]2CC[C@@H](C1)N2C(c1ccccc1Cl)c1ccccc1Cl	31 nM	2110 nM	fold change (FC) [3]: 68
NC[C@@]1(c2ncccc2CN2CCCCC2)C[C@H]2CC[C@@H](C1)N2C(c1ccccc1Cl)c1ccccc1Cl	245 nM		
COc1ccc([C@]2(CNC(C)=O)C[C@H]3CC[C@@H](C2)N3C(c2ccccc2Cl)c2ccccc2Cl)cc1	118 nM	2410 nM	
Cc1cccnc1[C@]1(CN)C[C@H]2CC[C@@H](C1)N2C(c1ccccc1Cl)c1ccccc1Cl	50 nM		
CN(C)C[C@@]1(c2cccc(F)n2)C[C@H]2CC[C@@H](C1)N2C(c1ccccc1Cl)c1ccccc1Cl	104 nM	3980 nM	
CC(=O)NC[C@@]1(c2ncccc2CN2CCCCC2)C[C@H]2CC[C@@H](C1)N2C(c1ccccc1Cl)c1ccccc1Cl	670 nM	758 nM	
NC[C@@]1(C2CCCCN2)C[C@H]2CC[C@@H](C1)N2C(c1ccccc1Cl)c1ccccc1Cl (stereo not given in full)	17 nM		
CC(=O)NC[C@@]1(c2cccnc2)C[C@H]2CC[C@@H](C1)N2C(c1ccccc1Cl)c1ccccc1Cl	35 nM		
CNC[C@@]1(c2ccccc2)C[C@H]2CC[C@@H](C1)N2C(c1ccccc1Cl)c1ccccc1Cl	10 nM	566 nM	
CC(=O)NC[C@@]1(C2CCCCN2)C[C@H]2CC[C@@H](C1)N2C(c1ccccc1Cl)c1ccccc1Cl (stereo not given in full)	27 nM		
CC(=O)NC[C@@]1(c2ccccc2)C[C@H]2CC[C@@H](C1)N2C(c1ccccc1Cl)c1ccccc1Cl	20 nM	777 nM	fold change (FC) [7]: 300; fold change (FC) [8]: 32; EC50 [4]: 269 nM; Activity [5]: 122%; ED50 [10]: 0.19 mg/kg
Fc1ccc2c(c1)[C@]1(CN2)C[C@H]2CC[C@@H](C1)N2C(c1ccccc1Cl)c1ccccc1Cl	39 nM	1710 nM	
CCNC[C@]1(Cc2ccccc2)C[C@H]2CC[C@@H](C1)N2C(c1ccccc1Cl)c1ccccc1Cl	39 nM		
